Measured values taken from paper PMC9284555 (Journal of Agricultural and Food Chemistry, 2022).

Columns and labels:
SULT1A1 = conditions: inhibition of SULT1A1; cited from earlier work
SULT1A3 = conditions: inhibition of SULT1A3; cited from earlier work
COMT = conditions: inhibition of COMT; cited from earlier work
[1] = assay type: in vivo, human; conditions: for relative intensity (EGCG = 1): LC-MS intensity in human plasma after ingestion of catechin-rich tea; for AUC0–6h / T1/2 / Tmax: human plasma, oral catechin-rich beverage (135 mg EGCG), mean ± SD, n = 10
In short: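 Ten healthy fasted men drank 350 mL of a beverage with 615 mg catechins (135 mg EGCG). Plasma was taken at 0.5–6 h, acid/ascorbate/EDTA-stabilised and stored at −80 °C. Samples went through solid-phase extraction with an ethyl gallate internal standard. Analytes were identified and quantified by Orbitrap LC–MS (calibration 1–500 ng/mL). Parameters came from noncompartmental analysis; mean ± SD.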

Row | Molecule | IC50 (SULT1A1) | IC50 (SULT1A3) | IC50 (COMT) | relative intensity (EGCG = 1) [1] | AUC0–6h [1] | T1/2 [1] | Tmax [1]
1 | O=c1c(O)c(-c2ccc(O)c(O)c2)oc2cc(O)cc(O)c12 [quercetin] | 0.41 to 13 µM | 7 µM | 0.9 to 8.5 µM | – | – | – | –
2 | O=C(O[C@@H]1Cc2c(O)cc(O)cc2O[C@@H]1c1cc(O)c(O)c(O)c1)c1cc(O)c(OS(=O)(=O)O)c(O)c1 [EGCG-4″-sulfate] | – | – | – | 0.76 | 715.2 ± 127.1 nmol·h·L^–1 | 3.9 ± 1.5 h | 2.5 ± 0.60 h
3 | O=C(O[C@@H]1Cc2c(O)cc(O)cc2O[C@@H]1c1cc(O)c(O)c(O)c1)c1cc(O)c(O[C@@H]2O[C@H](C(=O)O)[C@@H](O)[C@H](O)[C@H]2O)c(O)c1 [EGCG-4″-glucuronide] | – | – | – | 0.39 | 198.9 ± 23.8 nmol·h·L^–1 | 1.5 ± 0.64 h | 1.3 ± 0.26 h
4 | (E)GCG-dimethyl-sulfate [(E)GCG-diMe-sulfate] | – | – | – | 0.54 | – | – | –
